Results reported in ChEMBL document CHEMBL1134616, “Novel 7-oxyiminomethyl derivatives of camptothecin with potent in vitro and in vivo antitumor activity” (J Med Chem, 2001).

Key:
[1] = Percentage of body weight loss in mice with lung carcinoma LX-1 at a oral dose of 3 mg/kg; assay type: functional, Mus musculus
How it was run: (§1)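 Nude athymic CD1 mice, 8–10 weeks old, bearing s.c. human lung tumor xenografts in both flanks. Given oral drug in 10 mL/kg on a q4dx4 schedule, beginning when tumors were visible but not measurable. Read-out is percent body weight loss after drug treatment.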

NCI-H460 [2] = assay: No. of dead mice/ total No. of mice in CD1 mice with human Non-Small-Cell tumor at a oral dose of 1 mg/kg; assay type: ADME, organism-based; design: dose 1 mg/kg, route oral; conditions: in vivo
How it was run: (§2)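 Human lung tumor s.c. xenografts (fragments, both flanks) in nude athymic CD1 mice aged 8–10 weeks. Oral q4dx4 dosing at 10 mL/kg, begun when tumors were visible but not measurable. Toxicity is recorded as the number of dead mice over the total number of treated mice.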

[3] = Percentage inhibition of tumor volume mice with lung carcinoma LX-1 at a oral dose of 3 mg/kg; assay type: functional; conditions: Mus musculus
How it was run: (§3)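 Nude athymic CD1 mice, 8–10 weeks old, with human lung tumor fragments implanted s.c. in both flanks. Oral dosing in 10 mL/kg, q4dx4, started when tumors were visible but not measurable. Tumor volume = d²×D/2 from caliper diameters. Percent inhibition of treated versus control volume taken 7–10 days after the last dose. Volumes compared by Student's t test, P<0.05.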

NCI-H460 [4] = assay: Log 10 cell kill induced by treatment in CD1 mice with human Non-Small-Cell tumor at a oral dose of 3 mg/kg; assay type: functional
How it was run: (§4)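 Nude athymic CD1 mice, 8–10 weeks, carrying s.c. human lung tumor fragments in both flanks. Given per os on a q4dx4 schedule at 10 mL/kg, starting when tumors were visible but not measurable. Volume = d²×D/2. Log10 cell kill = T−C/3.32 × tumor doubling time, where T and C are the days for treated and control tumors to reach a mean volume of 1000 mm³.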

[5] = Complete response in CD1 mice with human Non-Small-Cell tumor at a oral dose of 4 mg/kg; assay type: functional, Mus musculus
How it was run: (§5)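 Nude athymic CD1 mice, 8–10 weeks old, carrying serially passaged human lung tumor fragments implanted s.c. in both flanks. Oral dosing in 10 mL/kg on a q4dx4 schedule, begun once tumors were visible but not yet measurable. Complete response means no detectable tumor for at least 10 days after the end of treatment.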

NCI-H460 [6] = assay: Percentage inhibition of tumor volume in treated versus control mice against human Non-Small-Cell tumor xenograft at a oral dose of 3 mg/kg; assay type: functional; conditions: Mus musculus; how it was run: as §3
NCI-H460 [7] = assay: Percentage of body weight loss in CD1 mice with human Non-Small-Cell tumor at a oral dose of 4 mg/kg
NCI-H460 [8] = assay: Complete response in CD1 mice with human Non-Small-Cell tumor at a oral dose of 3 mg/kg; assay type: functional; how it was run: as §5
NCI-H460 [9] = assay: Log 10 cell kill induced by treatment in CD1 mice with human Non-Small-Cell tumor at a oral dose of 2 mg/kg; assay type: functional; how it was run: as §4
[10] = Percentage of body weight loss in CD1 mice with human Non-Small-Cell tumor at a oral dose of 4 mg/kg; assay type: functional, Mus musculus; how it was run: as §1
NCI-H460 [11] = assay: Percentage of body weight loss in CD1 mice with human Non-Small-Cell tumor at a oral dose of 1 mg/kg; assay type: functional; how it was run: as §1
NCI-H460 [12] = assay: No. of dead mice/ total No. of mice with human Non-Small-Cell tumor at a oral dose of 3 mg/kg; assay type: ADME, organism-based; design: dose 3 mg/kg, route oral; conditions: in vivo; how it was run: as §2
NCI-H460 [13] = assay: Percentage inhibition of tumor volume in treated versus control mice against human Non-Small-Cell tumor xenograft at a oral dose of 2 mg/kg; assay type: functional; conditions: Mus musculus; how it was run: as §3
[14] = Cytotoxicity against human non-small-cell lung carcinoma cell line H460 (NSCLC-H460); assay type: functional, cell-based
How it was run: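 Logarithmically growing cells were seeded in duplicate, exposed to drug for 1 h starting 24 h after seeding, and counted by Coulter counter 72 h after exposure. Drug was dissolved in DMSO before dilution. The IC50 is the concentration giving a 50% decrease in growth relative to untreated control.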

NCI-H460 [15] = assay: Percentage of body weight loss in CD1 mice with human Non-Small-Cell tumor at a oral dose of 2 mg/kg; assay type: functional; how it was run: as §1
NCI-H460 [16] = assay: Complete response in CD1 mice with human Non-Small-Cell tumor at a oral dose of 1 mg/kg; assay type: functional; how it was run: as §5
[17] = Log 10 cell kill induced by treatment in mice with lung carcinoma LX-1 at a oral dose of 3 mg/kg; assay type: functional, Mus musculus; how it was run: as §4
NCI-H460 [18] = assay: Complete response in CD1 mice with human Non-Small-Cell tumor at a oral dose of 2 mg/kg; assay type: functional; how it was run: as §5
[19] = Complete response in mice with lung carcinoma LX-1 at a oral dose of 3 mg/kg; assay type: functional, Mus musculus; how it was run: as §5
[20] = Percentage inhibition of tumor volume in treated versus control mice against human Non-Small-Cell tumor xenograft at a oral dose of 4 mg/kg; assay type: functional; conditions: Mus musculus; how it was run: as §3
NCI-H460 [21] = assay: No. of dead mice/ total No. of mice with human Non-Small-Cell tumor at a oral dose of 2 mg/kg; assay type: ADME, organism-based; design: dose 2 mg/kg, route oral; conditions: in vivo; how it was run: as §2
[22] = Log 10 cell kill induced by treatment in CD1 mice with human Non-Small-Cell tumor at a oral dose of 2 mg/kg
[23] = No. of dead mice/ total No. of mice in mice with lung carcinoma LX-1 at a oral dose of 3 mg/kg; assay type: ADME, organism-based; design: dose 3 mg/kg, route oral; conditions: mouse, in vivo; how it was run: as §2
NCI-H460 [24] = assay: Log 10 cell kill induced by treatment iin CD1 mice with human Non-Small-Cell tumor at a oral dose of 1 mg/kg; assay type: functional; how it was run: as §4
NCI-H460 [25] = assay: Percentage inhibition of tumor volume in treated versus control mice against human Non-Small-Cell tumor xenograft at a oral dose of 1 mg/kg; assay type: functional; conditions: Mus musculus; how it was run: as §3

**Q.** For `CC[C@@]1(O)C(=O)OCc2c1cc1n(c2=O)Cc2c-1nc1ccccc1c2/C=N/OC(C)(C)C` [GIMATECAN], which BWL [1] is on record?
**A.** The BWL was 11%.

**Q.** What about the Toxicity (NCI-H460 [2]) of the same compound?
**A.** The Toxicity was 0.

**Q.** What about the inhibition in vivo at 3 mg/kg [3] of the same compound?
**A.** The inhibition in vivo at 3 mg/kg was 100%.

**Q.** What about the LCK (NCI-H460 [4]) of the same compound?
**A.** The LCK was 2.5.

**Q.** And the CR [5]?
**A.** Its CR is 4.

**Q.** And the inhibition in vivo at 3 mg/kg (NCI-H460 [6])?
**A.** The inhibition in vivo at 3 mg/kg was 100%.

**Q.** What about the BWL (NCI-H460 [7]) of the same compound?
**A.** Its BWL is 23%.

**Q.** And the CR (NCI-H460 [8])?
**A.** The CR was 8.

**Q.** And the LCK (NCI-H460 [9])?
**A.** Its LCK is 2.4.

**Q.** And the BWL [10]?
**A.** The BWL was 5%.

**Q.** What about the BWL (NCI-H460 [11]) of the same compound?
**A.** The BWL was 0%.

**Q.** What about the Toxicity (NCI-H460 [12]) of the same compound?
**A.** The Toxicity was 2.

**Q.** And the inhibition in vivo at 2 mg/kg (NCI-H460 [13])?
**A.** The inhibition in vivo at 2 mg/kg was 99%.

**Q.** And the IC50 [14]?
**A.** Its IC50 is 15 nM.

**Q.** And the BWL (NCI-H460 [15])?
**A.** Its BWL is 1%.

**Q.** And the CR (NCI-H460 [16])?
**A.** Its CR is 0.

**Q.** What about the LCK [17] of the same compound?
**A.** The LCK was 5.3.

**Q.** And the CR (NCI-H460 [18])?
**A.** Its CR is 5.

**Q.** What about the CR [19] of the same compound?
**A.** The CR was 8.

**Q.** And the inhibition in vivo at 4 mg/kg [20]?
**A.** The inhibition in vivo at 4 mg/kg was 99%.

**Q.** What about the Toxicity (NCI-H460 [21]) of the same compound?
**A.** Its Toxicity is 0.

**Q.** And the LCK [22]?
**A.** Its LCK is 2.4.

**Q.** And the Toxicity [23]?
**A.** The Toxicity was 0.

**Q.** What about the LCK (NCI-H460 [24]) of the same compound?
**A.** The LCK was 1.4.

**Q.** And the inhibition in vivo at 1 mg/kg (NCI-H460 [25])?
**A.** Its inhibition in vivo at 1 mg/kg is 90%.
